Data published in ChEMBL document CHEMBL5678806, “NMS-P937, an orally available, specific small-molecule polo-like kinase 1 inhibitor with antitumor activity in solid and hematologic malignancies” (Mol Cancer Ther, 2012).
The source made the active and inactive calls. No cut-off for these calls is given here.

What was measured:
[1] = target: Vascular endothelial growth factor receptor 3 (Homo sapiens, UniProt P35916); experiment: Inhibition of VEGFR3 (unknown origin) in presence of [gamma-33P]ATP
[2] = target: Tyrosine-protein kinase Fgr (Homo sapiens) (UniProt P09769); experiment: Inhibition of N-terminal His6-tagged recombinant human Fgr (2 to end residues) expressed in baculovirus infected Sf21 cells assessed as residual activity at 1 uM relative to control
[3] = system: HCC78; experiment: Antiproliferative activity against human HCC78 cells assessed as inhibition of cell growth incubated for 72 hrs by cell-titer glo assay; format: functional, cell-based; details: HCC78, 72 h
Method in brief: (§1)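 Cells seeded at 10,000–30,000/cm² (adherent) or 100,000/mL (nonadherent) in medium with 10% fetal calf serum; after 24 h, treated in duplicate with serial dilutions for 72 h. Viable cell number read by CellTiter-Glo luminescence; IC50 from sigmoidal fit; at least two independent experiments.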

[4] = target: Glycogen synthase kinase-3 beta (Homo sapiens, UniProt P49841); experiment: Inhibition of GSK3beta (unknown origin) in presence of [gamma-33P]ATP
Sequence of Glycogen synthase kinase-3 beta (P49841 whole entry): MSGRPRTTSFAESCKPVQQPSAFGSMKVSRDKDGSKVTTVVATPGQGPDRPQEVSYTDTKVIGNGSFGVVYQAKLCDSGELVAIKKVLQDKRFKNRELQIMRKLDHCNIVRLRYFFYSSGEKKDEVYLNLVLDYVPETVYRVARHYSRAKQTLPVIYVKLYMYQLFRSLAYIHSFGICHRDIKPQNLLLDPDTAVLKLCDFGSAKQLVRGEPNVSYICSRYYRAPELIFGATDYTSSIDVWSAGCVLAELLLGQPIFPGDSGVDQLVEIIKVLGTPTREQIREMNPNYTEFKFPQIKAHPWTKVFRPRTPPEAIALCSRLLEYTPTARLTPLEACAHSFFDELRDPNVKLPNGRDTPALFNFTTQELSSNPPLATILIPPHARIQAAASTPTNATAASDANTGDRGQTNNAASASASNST

[5] = target: Proto-oncogene tyrosine-protein kinase Src (Homo sapiens) (UniProt P12931); experiment: Inhibition of N-Terminal His6-tagged recombinant full-length human c-SRC expressed in Sf21 cells assessed as residual activity at 0.1 uM relative to control
Sequence of Proto-oncogene tyrosine-protein kinase Src (Homo sapiens) (P12931 2-536 limits assumed): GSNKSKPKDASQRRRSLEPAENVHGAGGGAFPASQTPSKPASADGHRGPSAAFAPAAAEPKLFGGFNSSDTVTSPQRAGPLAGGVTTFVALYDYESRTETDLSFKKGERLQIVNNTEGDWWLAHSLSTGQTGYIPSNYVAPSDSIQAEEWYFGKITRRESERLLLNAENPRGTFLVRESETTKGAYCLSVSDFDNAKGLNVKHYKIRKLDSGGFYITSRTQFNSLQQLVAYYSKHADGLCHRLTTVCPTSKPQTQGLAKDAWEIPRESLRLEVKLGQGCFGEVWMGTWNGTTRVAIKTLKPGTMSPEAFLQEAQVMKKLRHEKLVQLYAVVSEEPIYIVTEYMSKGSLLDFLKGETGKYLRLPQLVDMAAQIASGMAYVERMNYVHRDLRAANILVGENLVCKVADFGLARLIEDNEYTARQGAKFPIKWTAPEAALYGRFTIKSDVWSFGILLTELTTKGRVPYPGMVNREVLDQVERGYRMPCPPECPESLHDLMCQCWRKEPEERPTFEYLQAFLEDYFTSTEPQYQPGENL

[6] = target: Tyrosine-protein kinase SYK (Homo sapiens, UniProt P43405); experiment: Inhibition of SYK (unknown origin) in presence of [gamma-33P]ATP
[7] = system: MDA-MB-468; experiment: Antiproliferative activity against human MDA-MB-468 cells assessed as inhibition of cell growth incubated for 72 hrs by cell-titer glo assay; format: functional, cell-based; details: MDA-MB-468, 72 h; method in brief: as §1
[8] = target: Casein kinase I homolog 1 (Saccharomyces cerevisiae S288c) (UniProt P23291); experiment: Inhibition of yeast CK1 assessed as residual activity at 1 uM relative to control
[9] = target: Maternal embryonic leucine zipper kinase (Homo sapiens) (UniProt Q14680); experiment: Inhibition of N-terminal GST-tagged recombinant human MELK (1 to 340 residues) expressed in baculovirus infected Sf21 cells assessed as residual activity at 1 uM relative to control
Sequence of Maternal embryonic leucine zipper kinase (Homo sapiens) (Q14680 whole entry, looked up, the tested form may be a part): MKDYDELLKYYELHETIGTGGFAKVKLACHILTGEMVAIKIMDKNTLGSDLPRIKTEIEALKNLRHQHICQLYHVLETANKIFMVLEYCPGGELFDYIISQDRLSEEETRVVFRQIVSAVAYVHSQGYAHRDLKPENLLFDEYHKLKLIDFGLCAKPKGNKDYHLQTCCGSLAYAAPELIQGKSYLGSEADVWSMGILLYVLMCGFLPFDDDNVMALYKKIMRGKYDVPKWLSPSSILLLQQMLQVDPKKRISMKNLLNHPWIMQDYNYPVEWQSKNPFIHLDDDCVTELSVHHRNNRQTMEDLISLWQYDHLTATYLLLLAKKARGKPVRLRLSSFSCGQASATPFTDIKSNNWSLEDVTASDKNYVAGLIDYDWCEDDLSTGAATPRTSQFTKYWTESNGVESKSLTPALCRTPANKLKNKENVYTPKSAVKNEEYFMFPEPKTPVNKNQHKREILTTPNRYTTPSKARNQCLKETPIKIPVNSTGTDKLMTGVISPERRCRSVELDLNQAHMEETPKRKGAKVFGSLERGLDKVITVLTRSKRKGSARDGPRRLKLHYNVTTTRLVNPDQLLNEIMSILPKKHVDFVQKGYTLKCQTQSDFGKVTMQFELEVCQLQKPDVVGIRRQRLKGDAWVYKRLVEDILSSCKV

[10] = system: RPMI-8226; experiment: Antiproliferative activity against human RPMI-8226 cells assessed as inhibition of cell growth incubated for 72 hrs by cell-titer glo assay; format: functional, cell-based; details: RPMI-8226, 72 h
Method in brief: (§2)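 Cells from ATCC or ECACC, kept in supplier-recommended medium with 1% penicillin-streptomycin at 37°C, 5% CO₂. Seeded at 10,000–30,000/cm² (adherent) or 100,000/mL (nonadherent) in medium with 10% fetal calf serum. Dosed after 24 h in duplicate with serial dilutions. Viable cells read by CellTiter-Glo 72 h later. IC50 from sigmoidal fit. At least two independent experiments.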

[11] = system: CAKI-2; experiment: Antiproliferative activity against human CAKI-2 cells assessed as inhibition of cell growth incubated for 72 hrs by cell-titer glo assay; format: functional, cell-based; details: CAKI-2, 72 h
Method in brief: (§3)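 Cells seeded 10,000–30,000/cm² (adherent) or 100,000/mL (suspension) in medium with 10% fetal calf serum; after 24 h treated in duplicate with serial dilutions for 72 h. Viable cells read by CellTiter-Glo luminescence; IC50 from sigmoidal fit; at least two independent experiments.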

[12] = Clearance in male cynomolgus monkey at 5 mg/kg, iv by LC-MS analysis; format: ADME, organism-based, Macaca fascicularis; details: in vivo
[13] = Half-life in Sprague-Dawley rat at 10 mg/kg, iv by LC-MS analysis; format: ADME, organism-based; details: in vivo
[14] = target: Ribosomal protein S6 kinase alpha-4 (Homo sapiens) (UniProt O75676); experiment: Inhibition of N-terminal His6-tagged recombinant human MSK2 (2 to end residues) expressed in baculovirus infected Sf21 cells assessed as residual activity at 1 uM relative to control
[15] = target: Angiopoietin-1 receptor (Homo sapiens) (UniProt Q02763); experiment: Inhibition of N-terminal His6-tagged recombinant human Tie2 (771 to end residues) expressed in baculovirus infected Sf21 cells assessed as residual activity at 0.1 uM relative to control
[16] = system: NCI-H358; experiment: Antiproliferative activity against human NCI-H358 cells assessed as inhibition of cell growth incubated for 72 hrs by cell-titer glo assay; format: functional, cell-based; details: NCI-H358, 72 h; method in brief: as §2
[17] = target: Tyrosine-protein kinase receptor TYRO3 (Homo sapiens) (UniProt Q06418); experiment: Inhibition of N-terminal His6-tagged recombinant human Rse (451 to end residues) expressed in baculovirus infected Sf21 cells assessed as residual activity at 0.1 uM relative to control
Sequence of Tyrosine-protein kinase receptor TYRO3 (Homo sapiens) (Q06418 whole entry): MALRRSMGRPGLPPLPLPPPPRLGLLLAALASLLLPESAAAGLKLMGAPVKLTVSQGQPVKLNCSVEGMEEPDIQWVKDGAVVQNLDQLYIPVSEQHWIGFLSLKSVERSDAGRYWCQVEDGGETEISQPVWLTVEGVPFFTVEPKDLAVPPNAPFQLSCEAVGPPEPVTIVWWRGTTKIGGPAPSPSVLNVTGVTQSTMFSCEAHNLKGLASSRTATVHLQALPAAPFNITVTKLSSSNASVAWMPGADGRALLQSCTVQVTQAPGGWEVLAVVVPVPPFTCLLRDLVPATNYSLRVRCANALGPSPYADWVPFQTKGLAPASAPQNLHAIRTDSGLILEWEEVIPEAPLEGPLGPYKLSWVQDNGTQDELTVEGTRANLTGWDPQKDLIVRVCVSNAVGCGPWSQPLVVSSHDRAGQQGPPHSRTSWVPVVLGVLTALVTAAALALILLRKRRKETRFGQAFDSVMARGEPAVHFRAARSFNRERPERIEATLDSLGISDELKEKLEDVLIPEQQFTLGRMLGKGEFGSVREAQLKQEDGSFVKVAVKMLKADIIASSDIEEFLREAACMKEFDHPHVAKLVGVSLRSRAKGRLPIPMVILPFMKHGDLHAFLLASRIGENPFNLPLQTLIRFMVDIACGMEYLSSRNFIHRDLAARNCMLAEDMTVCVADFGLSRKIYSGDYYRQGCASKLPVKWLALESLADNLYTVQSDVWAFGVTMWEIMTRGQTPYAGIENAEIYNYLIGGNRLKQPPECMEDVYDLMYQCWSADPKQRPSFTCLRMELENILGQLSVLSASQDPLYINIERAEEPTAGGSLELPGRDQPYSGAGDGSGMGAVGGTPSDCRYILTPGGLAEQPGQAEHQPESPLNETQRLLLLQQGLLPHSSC

[18] = Half-life in Beagle dog at 5 mg/kg, po by LC-MS analysis; format: ADME, organism-based, Canis lupus familiaris; details: in vivo
[19] = system: Hs-578T; experiment: Antiproliferative activity against human Hs-578T cells assessed as inhibition of cell growth incubated for 72 hrs by cell-titer glo assay; format: functional, cell-based; method in brief: as §1
[20] = system: MDA-MB-231; experiment: Antiproliferative activity against human MDA-MB-231 cells assessed as inhibition of cell growth incubated for 72 hrs by cell-titer glo assay; format: functional, cell-based; details: MDA-MB-231, 72 h; method in brief: as §1
[21] = target: Serine/threonine-protein kinase SIK1 (Homo sapiens) (UniProt P57059); experiment: Inhibition of N-terminal 6His-tagged recombinant human SIK (1 to 281 residues) expressed in baculovirus infected Sf21 cells assessed as residual activity at 1 uM relative to control
Sequence of Serine/threonine-protein kinase SIK1 (Homo sapiens) (P57059 whole entry, the tested form may be a part): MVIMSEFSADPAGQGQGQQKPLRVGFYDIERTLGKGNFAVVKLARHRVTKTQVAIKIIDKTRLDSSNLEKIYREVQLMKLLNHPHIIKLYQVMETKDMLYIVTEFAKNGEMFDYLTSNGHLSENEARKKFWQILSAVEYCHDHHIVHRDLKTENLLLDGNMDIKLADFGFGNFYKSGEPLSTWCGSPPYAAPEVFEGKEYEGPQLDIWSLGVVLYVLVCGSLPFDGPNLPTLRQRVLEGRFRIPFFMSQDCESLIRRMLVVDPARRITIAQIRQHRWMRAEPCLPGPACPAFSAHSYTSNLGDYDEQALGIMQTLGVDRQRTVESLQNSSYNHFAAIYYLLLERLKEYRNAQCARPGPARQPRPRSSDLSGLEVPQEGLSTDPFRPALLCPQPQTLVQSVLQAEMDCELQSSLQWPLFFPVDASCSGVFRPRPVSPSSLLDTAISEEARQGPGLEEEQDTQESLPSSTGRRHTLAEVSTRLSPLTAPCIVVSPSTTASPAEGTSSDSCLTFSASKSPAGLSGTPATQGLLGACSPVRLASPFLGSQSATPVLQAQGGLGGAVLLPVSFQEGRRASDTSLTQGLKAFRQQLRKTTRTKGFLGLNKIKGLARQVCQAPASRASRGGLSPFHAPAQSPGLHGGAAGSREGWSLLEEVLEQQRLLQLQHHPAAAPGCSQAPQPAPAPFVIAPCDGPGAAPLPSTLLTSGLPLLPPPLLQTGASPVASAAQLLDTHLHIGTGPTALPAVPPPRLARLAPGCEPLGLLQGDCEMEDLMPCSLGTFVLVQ

[22] = system: U2OS; experiment: Effect on cell morphology in human U2OS cells expressing GFP/alpha-tubulin fusion protein assessed as misaligned chromosomes […] at 1 uM incubated for 24 hrs by laser scanning confocal microscopy analysis; format: functional, cell-based
[23] = target: Maternal embryonic leucine zipper kinase (Homo sapiens) (UniProt Q14680); experiment: Inhibition of MELK (unknown origin) at 10 micromol/L in presence of [gamma-33P]ATP relative to control; details: dose 10.0 µmol/L
[24] = target: Serine/threonine-protein kinase tousled-like 2 (Homo sapiens, UniProt Q86UE8); experiment: Inhibition of N-terminal 6His-tagged recombinant human TLK2 (388 to end residues) expressed in baculovirus infected Sf21 cells assessed as residual activity at 0.1 uM relative to control
Sequence of Serine/threonine-protein kinase tousled-like 2 (Q86UE8 whole entry, looked up): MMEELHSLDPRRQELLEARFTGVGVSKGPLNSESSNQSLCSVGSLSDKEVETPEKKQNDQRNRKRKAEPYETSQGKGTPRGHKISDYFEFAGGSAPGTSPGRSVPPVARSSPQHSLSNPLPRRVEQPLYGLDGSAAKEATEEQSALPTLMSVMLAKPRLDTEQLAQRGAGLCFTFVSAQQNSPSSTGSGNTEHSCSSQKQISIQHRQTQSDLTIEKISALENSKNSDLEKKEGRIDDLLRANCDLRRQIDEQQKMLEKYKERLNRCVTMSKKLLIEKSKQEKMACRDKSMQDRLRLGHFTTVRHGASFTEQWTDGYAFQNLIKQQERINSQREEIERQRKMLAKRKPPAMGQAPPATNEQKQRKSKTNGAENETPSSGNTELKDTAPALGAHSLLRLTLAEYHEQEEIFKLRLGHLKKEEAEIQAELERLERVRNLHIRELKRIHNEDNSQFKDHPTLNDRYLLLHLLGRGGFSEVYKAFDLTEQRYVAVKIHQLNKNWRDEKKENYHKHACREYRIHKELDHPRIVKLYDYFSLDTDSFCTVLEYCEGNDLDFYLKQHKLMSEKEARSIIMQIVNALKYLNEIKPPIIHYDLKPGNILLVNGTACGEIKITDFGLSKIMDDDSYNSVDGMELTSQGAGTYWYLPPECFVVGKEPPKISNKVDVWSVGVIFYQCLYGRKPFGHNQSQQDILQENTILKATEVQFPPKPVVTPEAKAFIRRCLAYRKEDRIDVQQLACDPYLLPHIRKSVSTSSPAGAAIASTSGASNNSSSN

[25] = target: Protein kinase C beta type (Homo sapiens, UniProt P05771); experiment: Inhibition of PKC beta (unknown origin) in presence of [gamma-33P]ATP
Sequence of Protein kinase C beta type (P05771 whole entry): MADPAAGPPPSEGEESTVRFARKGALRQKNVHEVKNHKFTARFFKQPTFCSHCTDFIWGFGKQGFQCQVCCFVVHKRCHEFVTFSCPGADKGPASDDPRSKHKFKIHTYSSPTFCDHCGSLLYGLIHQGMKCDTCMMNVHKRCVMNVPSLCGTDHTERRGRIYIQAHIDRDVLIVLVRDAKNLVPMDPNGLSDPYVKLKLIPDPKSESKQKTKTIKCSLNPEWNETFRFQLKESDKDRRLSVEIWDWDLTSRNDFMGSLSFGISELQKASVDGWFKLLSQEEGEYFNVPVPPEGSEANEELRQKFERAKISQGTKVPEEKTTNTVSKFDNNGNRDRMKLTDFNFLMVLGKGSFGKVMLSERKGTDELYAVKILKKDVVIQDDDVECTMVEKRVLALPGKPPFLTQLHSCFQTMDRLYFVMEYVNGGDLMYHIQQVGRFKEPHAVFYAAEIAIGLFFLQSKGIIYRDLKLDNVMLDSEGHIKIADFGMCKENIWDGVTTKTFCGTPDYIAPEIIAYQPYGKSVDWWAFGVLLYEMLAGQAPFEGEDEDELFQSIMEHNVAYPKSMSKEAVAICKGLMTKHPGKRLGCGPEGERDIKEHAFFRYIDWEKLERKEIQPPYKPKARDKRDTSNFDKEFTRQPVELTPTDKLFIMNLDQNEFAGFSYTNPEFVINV

[26] = AUC in male cynomolgus monkey at 5 mg/kg, po by LC-MS analysis; format: ADME, organism-based, Macaca fascicularis; details: in vivo
[27] = system: L-363; experiment: Antiproliferative activity against human L-363 cells assessed as inhibition of cell growth incubated for 72 hrs by cell-titer glo assay; format: functional, cell-based; details: L-363, 72 h; method in brief: as §1
[28] = system: 697; experiment: Antiproliferative activity against human 697 cells assessed as inhibition of cell growth incubated for 72 hrs by cell-titer glo assay; format: functional, cell-based; details: Homo sapiens, 697, 72 h; method in brief: as §3
[29] = Cmax in male cynomolgus monkey at 5 mg/kg, iv by LC-MS analysis; format: ADME, organism-based, Macaca fascicularis; details: in vivo
[30] = system: A2780; experiment: In vivo inhibition of PLK1 in human A2780 cells xenografted in nu/nu mouse assessed as decreased TCTP phosphorylation on Ser46 at 60 mg/kg, po administered for 2 hrs by immunohistochemistry analysis; format: functional, organism-based
[31] = Cmax in nu/nu mouse at 10 mg/kg, po by LC-MS analysis; format: ADME, organism-based; details: in vivo

CN1CCN(c2ccc(OC(F)(F)F)c(Nc3ncc4c(n3)-c3c(c(C(N)=O)nn3CCO)CC4)c2)CC1 [ONVANSERTIB] showed an IC50 [1] of over 10000 nM, an Activity [2] of 85% and an IC50 [3] of 340 nM. It also gave an IC50 [4] of over 10000 nM, an Activity [5] of 43% and an IC50 [6] of over 10000 nM. For the same molecule, the IC50 [7] was 83 nM, the Activity [8] was 24% and the Activity [9] was 71%. The IC50 [10] was 128 nM, the IC50 [11] was 83 nM and the clearance [12] was 11.2 mL/min/kg. It also gave a half-life [13] of 2.7 h, an Activity [14] of 85% and an Activity [15] of 113%. The IC50 [16] was 175 nM, the Activity [17] was 137% and the half-life [18] was 4.6 h. It also gave an IC50 [19] of 251 nM, an IC50 [20] of 172 nM and an Activity [21] of 93%. For the same molecule, the Activity [22] was “Active”, the inhibition [23] was 95.5% and the Activity [24] was 182%. It also gave an IC50 [25] of over 10000 nM, an AUC [26] of 14.8 µM·h and an IC50 [27] of 37 nM. The IC50 [28] was 26 nM, the Cmax [29] was 3000 nM and the inhibition [30] was “Active”. It also gave a Cmax [31] of 600 nM.
